Data published in ChEMBL document CHEMBL5058577, “EUbOPEN Chemogenomics Library 2 (Multiplex)” (2022).

System: U2OS
Assay: Multiplex assay against U2OS
Format: toxicity, cell-based
Conditions: human
Procedure, shortened: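 Hoechst33342, BioTracker Green Microtubule Cytoskeleton Dye, MitoTracker Red and Annexin V Alexa Fluor 680 were added to live cells at seeding, and imaging on a CQ1 microscope at 37°C and 5% CO2 followed compound addition. Gating by CellPathfinder machine learning separated cells into Hoechst high-intensity objects or normal cells, then normal cells into healthy, pyknosed or fragmented nuclei, then pyknosed cells into mitotic or apoptotic. Per cents of healthy-nucleus cells are reported for the tubulin, mitochondrial-mass and membrane-permeability phenotypes.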

[1] = 12 h, 1 µM, compound concentration 1 uM, replicate 1
[2] = 12 h, 1 µM, compound concentration 1 uM, replicate 2
[3] = 12 h, 10 µM, compound concentration 10 uM, replicate 1
[4] = 12 h, 10 µM, compound concentration 10 uM, replicate 2
[5] = 24 h, 1 µM, compound concentration 1 uM, replicate 1
[6] = 24 h, 1 µM, compound concentration 1 uM, replicate 2
[7] = 24 h, 10 µM, compound concentration 10 uM, replicate 1
[8] = 24 h, 10 µM, compound concentration 10 uM, replicate 2
[9] = 48 h, 1 µM, compound concentration 1 uM, replicate 1
[10] = 48 h, 1 µM, compound concentration 1 uM, replicate 2
[11] = 48 h, 10 µM, compound concentration 10 uM, replicate 1
[12] = 48 h, 10 µM, compound concentration 10 uM, replicate 2

CCCCCC(O)/C=C/[C@H]1C(=O)CC(O)C1C/C=C\CCCC(=O)O (stereo partly specified)
Population Apoptotic (%) [1]: 60%
Population Fragmented Nuclei (%) [1]: 28%
Population Healthy Nuclei (%) [1]: 59%
Population Hoechst High Intensity Objects (%) [1]: 1%
Population Membrane Permeable-Phenotype (%) [1]: 5%
Population Mitochondria Different-Phenotype (%) [1]: 4%
Population Mitotic Cells (%) [1]: 40%
Population Normal (%) [1]: 98%
Population Pyknosed Nuclei (%) [1]: 12%
Population Tubulin-Different-Phenotype (%) [1]: 4%
Total Cell Count [1]: 203
Population Apoptotic (%) [2]: 88%
Population Fragmented Nuclei (%) [2]: 15%
Population Healthy Nuclei (%) [2]: 76%
Population Hoechst High Intensity Objects (%) [2]: 0%
Population Membrane Permeable-Phenotype (%) [2]: 8%
Population Mitochondria Different-Phenotype (%) [2]: 6%
Population Mitotic Cells (%) [2]: 11%
Population Normal (%) [2]: 99%
Population Pyknosed Nuclei (%) [2]: 8%
Population Tubulin-Different-Phenotype (%) [2]: 8%
Total Cell Count [2]: 113
Population Apoptotic (%) [3]: 71%
Population Fragmented Nuclei (%) [3]: 23%
Population Healthy Nuclei (%) [3]: 69%
Population Hoechst High Intensity Objects (%) [3]: 2%
Population Membrane Permeable-Phenotype (%) [3]: 8%
Population Mitochondria Different-Phenotype (%) [3]: 3%
Population Mitotic Cells (%) [3]: 28%
Population Normal (%) [3]: 97%
Population Pyknosed Nuclei (%) [3]: 7%
Population Tubulin-Different-Phenotype (%) [3]: 5%
Total Cell Count [3]: 190
Population Apoptotic (%) [4]: 66%
Population Fragmented Nuclei (%) [4]: 16%
Population Healthy Nuclei (%) [4]: 73%
Population Membrane Permeable-Phenotype (%) [4]: 10%
Population Mitochondria Different-Phenotype (%) [4]: 2%
Population Mitotic Cells (%) [4]: 33%
Population Pyknosed Nuclei (%) [4]: 9%
Population Tubulin-Different-Phenotype (%) [4]: 4%
Total Cell Count [4]: 94
Population Apoptotic (%) [5]: 86%
Population Fragmented Nuclei (%) [5]: 27%
Population Healthy Nuclei (%) [5]: 63%
Population Hoechst High Intensity Objects (%) [5]: 2%
Population Membrane Permeable-Phenotype (%) [5]: 3%
Population Mitochondria Different-Phenotype (%) [5]: 0%
Population Mitotic Cells (%) [5]: 13%
Population Normal (%) [5]: 98%
Population Pyknosed Nuclei (%) [5]: 8%
Population Tubulin-Different-Phenotype (%) [5]: 1%
Total Cell Count [5]: 250
Population Apoptotic (%) [6]: 90%
Population Fragmented Nuclei (%) [6]: 16%
Population Healthy Nuclei (%) [6]: 74%
Population Hoechst High Intensity Objects (%) [6]: 0%
Population Membrane Permeable-Phenotype (%) [6]: 5%
Population Mitochondria Different-Phenotype (%) [6]: 7%
Population Mitotic Cells (%) [6]: 9%
Population Normal (%) [6]: 99%
Population Tubulin-Different-Phenotype (%) [6]: 4%
Total Cell Count [6]: 131
Population Apoptotic (%) [7]: 100%
Population Fragmented Nuclei (%) [7]: 23%
Population Healthy Nuclei (%) [7]: 66%
Population Hoechst High Intensity Objects (%) [7]: 1%
Population Membrane Permeable-Phenotype (%) [7]: 6%
Population Mitochondria Different-Phenotype (%) [7]: 4%
Population Mitotic Cells (%) [7]: 0%
Population Normal (%) [7]: 98%
Population Pyknosed Nuclei (%) [7]: 9%
Population Tubulin-Different-Phenotype (%) [7]: 4%
Total Cell Count [7]: 216
Population Apoptotic (%) [8]: 90%
Population Fragmented Nuclei (%) [8]: 16%
Population Healthy Nuclei (%) [8]: 74%
Population Hoechst High Intensity Objects (%) [8]: 2%
Population Membrane Permeable-Phenotype (%) [8]: 5%
Population Mitochondria Different-Phenotype (%) [8]: 1%
Population Mitotic Cells (%) [8]: 10%
Population Normal (%) [8]: 97%
Population Pyknosed Nuclei (%) [8]: 8%
Population Tubulin-Different-Phenotype (%) [8]: 2%
Total Cell Count [8]: 118
Population Apoptotic (%) [9]: 89%
Population Fragmented Nuclei (%) [9]: 19%
Population Healthy Nuclei (%) [9]: 71%
Population Hoechst High Intensity Objects (%) [9]: 2%
Population Membrane Permeable-Phenotype (%) [9]: 4%
Population Mitochondria Different-Phenotype (%) [9]: 3%
Population Mitotic Cells (%) [9]: 10%
Population Normal (%) [9]: 97%
Population Pyknosed Nuclei (%) [9]: 8%
Population Tubulin-Different-Phenotype (%) [9]: 2%
Total Cell Count [9]: 334
Population Apoptotic (%) [10]: 100%
Population Fragmented Nuclei (%) [10]: 13%
Population Healthy Nuclei (%) [10]: 79%
Population Membrane Permeable-Phenotype (%) [10]: 5%
Population Mitochondria Different-Phenotype (%) [10]: 4%
Population Mitotic Cells (%) [10]: 0%
Population Pyknosed Nuclei (%) [10]: 7%
Population Tubulin-Different-Phenotype (%) [10]: 3%
Total Cell Count [10]: 189
Population Apoptotic (%) [11]: 89%
Population Fragmented Nuclei (%) [11]: 23%
Population Healthy Nuclei (%) [11]: 67%
Population Hoechst High Intensity Objects (%) [11]: 3%
Population Membrane Permeable-Phenotype (%) [11]: 6%
Population Mitochondria Different-Phenotype (%) [11]: 3%
Population Mitotic Cells (%) [11]: 10%
Population Normal (%) [11]: 96%
Population Pyknosed Nuclei (%) [11]: 9%
Population Tubulin-Different-Phenotype (%) [11]: 4%
Total Cell Count [11]: 302
Population Apoptotic (%) [12]: 100%
Population Fragmented Nuclei (%) [12]: 21%
Population Healthy Nuclei (%) [12]: 70%
Population Hoechst High Intensity Objects (%) [12]: 2%
Population Membrane Permeable-Phenotype (%) [12]: 7%
Population Mitotic Cells (%) [12]: 0%
Population Normal (%) [12]: 97%
Population Pyknosed Nuclei (%) [12]: 7%
Population Tubulin-Different-Phenotype (%) [12]: 3%
Total Cell Count [12]: 161
